Assay outcomes from PubChem BioAssay.
Hits are enriched below; roughly 2% of the tested compounds scored in any of these assays.
HKDC1 inhibitor = blocks human hexokinase HKDC1 activity | Q2TB90 | recombinant HKDC1, G6PDH/diaphorase resazurin coupled fluorescence | inhibition, % at 20 µM | 340,000 compounds, 0.16% hits | AID 493160;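 active means inhibition above about 35% when tested at 20 µM, limit read from the data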;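 further: plate controls were DMSO wells with enzyme for no effect and DMSO wells lacking enzyme for full effect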
Target sequence (Q2TB90 whole entry, looked up): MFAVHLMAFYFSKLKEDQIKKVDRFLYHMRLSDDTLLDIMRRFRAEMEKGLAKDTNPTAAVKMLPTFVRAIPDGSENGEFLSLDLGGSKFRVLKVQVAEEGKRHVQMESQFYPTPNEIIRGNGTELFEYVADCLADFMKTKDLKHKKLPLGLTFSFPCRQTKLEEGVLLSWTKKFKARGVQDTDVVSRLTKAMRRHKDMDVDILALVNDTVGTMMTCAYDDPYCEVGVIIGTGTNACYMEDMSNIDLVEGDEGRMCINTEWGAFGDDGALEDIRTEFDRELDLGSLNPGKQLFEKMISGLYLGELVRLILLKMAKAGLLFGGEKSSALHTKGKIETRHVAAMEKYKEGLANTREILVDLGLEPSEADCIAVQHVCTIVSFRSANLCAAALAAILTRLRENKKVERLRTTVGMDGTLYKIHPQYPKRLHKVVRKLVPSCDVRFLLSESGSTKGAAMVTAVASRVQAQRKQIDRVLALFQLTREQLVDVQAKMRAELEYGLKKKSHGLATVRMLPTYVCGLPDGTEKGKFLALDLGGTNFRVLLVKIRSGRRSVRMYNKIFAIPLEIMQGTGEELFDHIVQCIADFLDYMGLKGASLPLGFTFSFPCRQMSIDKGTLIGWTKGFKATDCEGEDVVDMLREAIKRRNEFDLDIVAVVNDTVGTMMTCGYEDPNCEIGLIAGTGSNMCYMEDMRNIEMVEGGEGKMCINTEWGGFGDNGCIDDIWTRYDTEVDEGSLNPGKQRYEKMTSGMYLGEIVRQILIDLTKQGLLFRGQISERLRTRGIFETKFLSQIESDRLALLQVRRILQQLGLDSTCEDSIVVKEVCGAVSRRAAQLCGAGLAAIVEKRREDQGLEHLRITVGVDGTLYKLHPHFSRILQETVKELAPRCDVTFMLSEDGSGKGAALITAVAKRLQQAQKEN
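Material: recombinant HKDC1 hexokinase; Amount: HKDC1 at 5 µg/mL; Medium: Tris pH 8.0 buffer with MgCl2, Tween-20, BSA, BME; Schedule: 90 min reaction incubation at room temperature, dark; Technique: coupled resazurin fluorescence, excitation 525 nm, emission 613 nm.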
VIM-2 inhibitor = inhibitors of Pseudomonas aeruginosa VIM-2 metallo-beta-lactamase. purified VIM-2, nitrocefin hydrolysis, epi-absorbance fluorescence. inhibition, % at 5.6 µM. 290,000 compounds, 0.89% hits;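 active means inhibition above the mean of all tested compounds plus 3 SD, cutoff set per screening run, cut at about 7.5% in these data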;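 further: red hydrolysis product quenches plate fluorescence so inhibitors raise well fluorescence; 0% = enzyme with DMSO and 100% = DMSO without enzyme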
MIN6 prolif = inducers of beta-cell replication in MIN6 cells; AID 2380; proliferation, % at 10 µM; 330,000 compounds, 0.29% hits; MIN6 cells proliferation, ATPlite luminescence, 48 h; cells starved in 0.2% serum; 100% = growth in 10% serum;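 active means compounds whose signal lies at least 3.5 SD above the mean of all wells on their plate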;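 further: 0% = DMSO-treated cells in low-serum medium and 100% = 10% serum control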
ATG4B inh = blocks human ATG4B protease cleavage of LC3 substrate; Q9Y4P1; ATG4B cleavage of LC3-PLA2, NBD-HPC fluorescence, 1 h; inhibition, % at 8.33 µM; 340,000 compounds, 0.51% hits; AID 504462; in the data active means inhibition above about 40%
IMP-1 inhibitor = inhibitors of Pseudomonas aeruginosa IMP-1 metallo-beta-lactamase; inhibition, % at 5.6 µM; 290,000 compounds, 0.45% hits; purified IMP-1, nitrocefin hydrolysis, epi-absorbance fluorescence;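 active means inhibition above the mean plus 3 SD of all compounds in the same screening run, cut at about 4.5% in these data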;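 further: 0% = IMP-1 with DMSO and 100% = DMSO wells lacking enzyme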
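System: Purified recombinant IMP-1 metallo-beta-lactamase enzyme | Measured by: Fluorescence quenching readout, ex 480/em 530 nm | Replication: Singlicate | Incubation: 15 min preincubation plus 25 min reaction at 25 °C | Evaluation: Percent inhibition from optical density relative to buffer-blank wells | Benchmarks: DMSO with and without IMP-1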
PvdQ acylase = P. aeruginosa PvdQ acylase inhibition; 340,000 compounds, 0.063% hits; AID 488965; inhibition, % at 10 µM; purified PvdQ acylase, fluorescence plate reader; in the data active means inhibition above about 30%, passing the limit was not always enough; inconclusive means no clear call, values can overlap the other calls;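 further: 0% = vehicle neutral wells and 100% = reference inhibitor wells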
The depositor's hits bear a star; ? = inconclusive; · = not tested or not shown; ! = not confirmed by another sample.

SMILES	HKDC1 inhibitor	VIM-2 inhibitor	MIN6 prolif	ATG4B inh	IMP-1 inhibitor	PvdQ acylase
Cc1ccccc1NC(=S)Nc1cccc2cnccc12	13.4	8.0*	-1.8	-5.4	-4.0	-11.7
CCOC(=O)c1c(NC(=O)CSc2nc3nc(C)cc(C)n3n2)sc(CC)c1C	3.3	0.5	3.9	-0.5	-0.1	11.0
c1ccc(-c2ccc3ccccc3n2)cc1	-1.5	·	4.6	-1.0	·	18.2
Clc1ccc2nc3c4ccccc4cnn3c2c1	-0.3	1.7	-3.5	-3.0	-2.2	33.3*
Cc1cccc2c(=O)cc(C)n(Cc3ccccc3)c12	-0.4	-0.5	-0.8	-7.7	-2.0	35.2*
COc1ccc(CCNC(=O)c2cc3c(=O)n4ccccc4nc3n(Cc3ccco3)c2=N)cc1OC	2.8	8.1*	-6.8	-6.1	-2.9	-12.1
Cc1occc1C(=O)N/N=C/c1ccccc1[N+](=O)[O-]	-2.4	-2.5	-3.1	3.5	-2.9	-22.0
Cc1ccc(NC(=O)CN2C(=O)NC(Cc3ccccc3)C2=O)c(Br)c1 (stereo not drawn)	-2.9	-3.2	-0.4	-4.0	-1.7	-8.5
CCOCCCNC(=O)/C(C#N)=C/c1ccc(C)o1	6.9	-3.2	-2.4	3.0	-3.5	5.4
Cc1cc(Nc2ccc3c(c2)OCCO3)n2nc(C)nc2n1	1.0	14.1*	-2.1	-0.8	-3.3	4.1
C=CCn1nnnc1SCC(=O)Nc1cccc(C(F)(F)F)c1	0.6	-0.2	-2.4	-2.1	-1.1	15.5
CN(c1ccccc1)c1nccc(=O)[nH]1	3.5	·	0.2	-3.3	·	-8.0
Cc1ccc(NC(=O)CSc2ccc(C(N)=O)cc2[N+](=O)[O-])cc1C	-7.0	-1.4	-2.2	-5.3	0.1	-16.1
O=C1NC(=Nc2ccccc2)c2c1cccc2[N+](=O)[O-]	-8.0	-0.9	0.0*	-9.4	-5.1	-12.9
Cc1ccc2c(c1)C(c1ccc(N3CCOCC3)cc1)=NNC(c1cccs1)=N2	7.4	-1.3	-3.8	13.0	-2.1	-11.4
O=C(NCC1CCCO1)C(=O)NCC1CCCN1S(=O)(=O)c1ccccc1 (stereo not drawn)	-6.8	·	3.6	4.8	·	-12.2
NC(CO)(CO)COCc1ccccc1	-1.2	-2.2	0.6	-11.1	-3.5	-12.2
Cc1sc2ncn3c(C)nnc3c2c1C	-6.0	10.0*	-1.3	-7.8	-1.0	-6.9
O=C1CSC2(CCCCC2)N1CCO	2.4	-0.3	-0.4	-1.8	5.6*	-11.7
CC(C)S(=O)(=O)N1CCCC(C(=O)c2cccc(Cl)c2)C1 (stereo not drawn)	-9.5	1.0	-1.6	14.4	39.5*	-9.2
Cc1cccc(N(C(=O)CNC(=O)c2ccco2)C(C(=O)NCC2CCCO2)c2ccccc2)c1 (stereo not drawn)	-5.4	-3.8	-3.6	4.7	-2.1	9.7
N#CC(c1ccc(Cl)cc1)c1ccc(Cl)nn1 (stereo not drawn)	-7.8	-3.4	-2.6	-11.7	-3.4	80.0*
Cc1ccc2nc3c(cc(C(=O)NCCc4ccccc4)c(=N)n3CCCN3CCOCC3)c(=O)n2c1	-5.7	9.6*	-3.1	7.9	-3.3	-17.4
OCCCn1c(-c2ccccc2)n[nH]c1=S	-1.4	3.9	-5.0	-10.8	-1.1	-12.3
CCCCCCOc1ccc(N2C(=O)CC(SC(=NCC)NCC)C2=O)cc1 (stereo not drawn)	-15.1	-1.4	-3.4	-3.5	-4.0	-12.3
SMILES	HKDC1 inhibitor	VIM-2 inhibitor	MIN6 prolif	ATG4B inh	IMP-1 inhibitor	PvdQ acylase
Cc1ccc(C(=O)Cn2ncsc2=N)cc1	-4.9	-2.0	-3.0	2.6	25.0*	-5.2
O=C1S/C(=C\C=C\c2ccco2)C(=O)N1c1ccc(O)cc1	-2.9	4.9	0.0	10.1	7.2*	-9.5
COC(=O)C1=C(C(=O)OC)[C@@H]2Nc3ccccc3[C@@]23C[C@@H](C(=O)OC)N(C(=O)c2cccs2)C3=N1	2.1	·	-5.9	3.3	·	-1.3
COc1ccc(C2Nc3ccccc3C(=O)N2Cc2ccco2)cc1CN1C(=O)c2ccccc2C1=O (stereo not drawn)	17.4	-1.1	-4.6	-7.6	4.7*!	-4.7
Cc1c(OCC(=O)N[C@H](C(=O)O)c2ccccc2)ccc2c3c(c(=O)oc12)CCCC3	3.6	11.6*	1.9	-22.4	-5.3	-6.4
O=[N+]([O-])c1ccc(Sc2ccccc2Cl)nc1	-3.5	-3.1	-1.5	-4.6	-3.1	64.5*
Cc1ccc(O)c(C(=O)c2cnn(C(=O)Cc3csc(C)n3)c2)c1	4.6	-2.1	1.6	42.6*	-5.2	8.8
O=C(Nc1ccccc1)Nc1ccc(O)c2ccccc12	19.9	·	-4.2	-10.9	·	·
CC(C)C1Cc2c(sc3ncnc(NN)c23)CO1 (stereo not drawn)	-3.9	-3.0	-3.6	5.8	-1.2	-1.6
O=C(O)c1cccc(-n2cc(-c3cccc(C(F)(F)F)c3)cn2)c1	-1.1	0.9	-2.3	-4.4	-2.3	-1.3
CN1C(=O)CC(N2CCN(c3ccc(Cl)c(Cl)c3)CC2)C1=O (stereo not drawn)	-2.1	-1.4	-0.2	3.8	-1.6	7.5
Cc1cc(NC(=O)C2C3C(=O)N(CC4CCCO4)C(C(=O)NCc4ccccc4)C34C=CC2(C)O4)no1 (stereo not drawn)	-9.7	-2.9	0.7	-11.9	5.0*	1.9
CSc1nc(N)nc(SCC(=O)C(C)(C)C)c1C#N	2.8	1.4	-0.9	-4.0	0.1	-11.0
Cc1cc2oc(=O)c(CC(=O)NCCCN(C)C)c(C)c2c2occ(C(C)(C)C)c12	0.1	8.9*	-7.2	11.3	1.5	·
O=C1C([N+](=O)[O-])=C(O)c2cccc3cccc1c23	·	2.8	·	·	-0.4	·
COC(=O)C1=NN(c2ccc(Cl)cc2)C2C(=O)N(c3ccccc3OC)C(=O)C12 (stereo not drawn)	16.3	-3.4	0.7	-8.5	-0.8	-13.2
Cc1sc2nc3ccc(NCc4ccco4)nn3c(=O)c2c1C	1.4	3.8	-2.7	-5.9	6.2*	-10.0
CCn1c(=O)c(CCC(=O)N2CCOCC2)c(C)c2c(C)nn(-c3ccccc3)c21	-2.5	8.4*	-1.1	-6.6	-1.1	-10.7
COc1cccc2c1-c1c(C(=O)O)cccc1C2=O	-1.7	-2.1	-0.8	-4.6	-3.3	-11.7
CCOc1ccccc1N1CC(C(=O)NCCOc2ccccc2OC)CC1=O (stereo not drawn)	-6.8	-0.8	5.6	1.9	-2.3	-0.1
COCCCNC(=O)CCCn1c(=O)c2ccccc2n(CC(=O)Nc2c(C)cc(C)cc2C)c1=O	-6.6	1.8	0.1	-3.6	-0.7	-9.4
O=C(c1ccc(S(=O)(=O)N2CCCCCC2)cc1)N1CCC(CN2C(=O)c3cccc4cccc(c34)C2=O)CC1	-5.7	-3.8	-5.8	-13.4	5.2*	-10.2
CCCCCCCCn1ccc(=N)cc1	-7.6	-3.4	-3.9	-3.1	-3.5	10.2
Cc1nn(CCc2n[nH]c(=S)n2-c2ccc(F)c(Cl)c2)c(C)c1[N+](=O)[O-]	-6.3	9.7*	2.4	16.3	-1.8	4.7
COc1cccc(-n2c(C)nnc2SCC(=O)Nc2ccccc2N2CCOCC2)c1	-5.3	-4.4	-2.3	0.0	-0.4	1.8
